The source made the active and inactive calls. No cut-off for these calls is given here.
Columns and labels:
[1] = species on record: Homo sapiens; test: Modulation of patient derived full length SMN2 pre mRNA splicing assessed as inclusion of exon 7
[2] = species on record: Homo sapiens; test: Modulation of patient derived full length SMN2 pre mRNA splicing assessed as restoration of functional SMN2 to protein level
[3] = test system: Salmonella typhimurium; test: Genotoxicity in Salmonella typhimurium TA1535 in presence of rat liver S9 fraction by Ames test; format: toxicity; conditions: salmonella enterica subsp. enterica serovar typhimurium
Summary of the method: (§1)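 Ames plate incorporation: strains grown overnight at 37 °C in nutrient broth (TA102 with 0.3 μg/mL tetracycline). Compound at 20–2000 μg/plate in top agar with histidine/biotin, plus rat liver S9 mix (NADP, glucose 6-phosphate, KCl, MgCl2, pH 7.4 phosphate). Vogel–Bonner plates incubated 37 °C, 2 days; colonies counted by image analysis. Positive: dose-dependent ≥2-fold (TA1535, TA98) or ≥1.5-fold (TA97, TA100, TA102) rise over background.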

[4] = test system: Salmonella typhimurium; test: Genotoxicity in Salmonella typhimurium TA97 in presence of rat liver S9 fraction by Ames test; format: toxicity; conditions: salmonella enterica subsp. enterica serovar typhimurium; summary of the method: as §1
[5] = test system: Salmonella typhimurium; test: Genotoxicity in Salmonella typhimurium TA98 in presence of rat liver S9 fraction by Ames test; format: toxicity; conditions: salmonella enterica subsp. enterica serovar typhimurium; summary of the method: as §1
[6] = test system: Salmonella typhimurium; test: Genotoxicity in Salmonella typhimurium TA100 in presence of rat liver S9 fraction by Ames test; format: toxicity; conditions: salmonella enterica subsp. enterica serovar typhimurium; summary of the method: as §1
[7] = test system: Salmonella typhimurium; test: Genotoxicity in Salmonella typhimurium TA102 in presence of rat liver S9 fraction by Ames test; format: toxicity; conditions: salmonella enterica subsp. enterica serovar typhimurium; summary of the method: as §1
[8] = Total AUC in wild type FVB mouse plasma at 10 mg/kg, po qd for 10 days by LC-MS/MS analysis; format: ADME, organism-based; set-up: dose 10 mg/kg, route oral, time AUCmax
[9] = test system: Mus musculus; test: Induction of SMN protein levels in C/C-Allele SMA FVB mouse brain at 3 mg/kg, po qd for 10 days measured 1 hr post last dose by HTRF assay relative to control; format: functional
Summary of the method: (§2)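 Adult C/C-allele SMA mice dosed orally once daily for 10 days at 1, 3 or 10 mg/kg. SMN protein in brain and quadriceps was expressed as % increase over vehicle-treated animals.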

[10] = test system: Mus musculus; test: Induction of SMN protein levels in C/C-Allele SMA FVB mouse brain at 10 mg/kg, po qd for 10 days measured 1 hr post last dose by HTRF assay relative to control; format: functional; summary of the method: as §2
[11] = Total AUC in neonatal wild type FVB mouse plasma at 3 mg/kg, ip qd for 10 days by LC-MS/MS analysis; format: ADME, organism-based; set-up: dose 3 mg/kg, route intraperitoneal, time AUCmax
Summary of the method: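 Plasma AUC determined in a satellite group of neonatal (P10) wild-type mice dosed ip. Free AUC was calculated using the free fraction measured in serum from adult mice.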

[12] = test system: Mus musculus; test: Induction of SMN protein levels in neonatal delta7 FVB mouse brain at 0.3 mg/kg, ip qd administered from postnatal day 3 to day 9 measured 1 hr post last dose by HTRF assay relative to control; format: functional
[13] = test system: Mus musculus; test: Induction of SMN protein levels in neonatal delta7 FVB mouse brain at 1 mg/kg, ip qd administered from postnatal day 3 to day 9 measured 1 hr post last dose by HTRF assay relative to control; format: functional
[14] = test system: Mus musculus; test: Induction of SMN protein levels in neonatal delta7 FVB mouse brain at 3 mg/kg, ip qd administered from postnatal day 3 to day 9 measured 1 hr post last dose by HTRF assay relative to control; format: functional
[15] = test system: Mus musculus; test: Induction of SMN protein levels in C/C-Allele SMA FVB mouse brain at 1 mg/kg, po qd for 10 days measured 1 hr post last dose by HTRF assay relative to control; format: functional; summary of the method: as §2

EC1.5 [1] | EC1.5 [2] | Compound | further results
820 nM | 3800 nM | Cc1cn2cc(NC(=O)c3ccc(C4CCNCC4)cc3)nc2c(C)n1 | 
inactive | inactive | Cc1cn2cc(N(C)C(=O)c3ccc(N4CCN(C)CC4)cc3)nc2c(C)n1 | 
100 nM | 200 nM | Cc1cn2cc(NC(=O)c3ccc(N4CCN(N5CCCC5)CC4)cc3F)nc2c(C)n1 | 
2030 nM | 8760 nM | Cc1cn2cc(NC(=O)c3c(F)cc(N4CCNCC4)cc3Cl)ncc2n1 | 
inactive | inactive | Cc1cn2cc(C(=O)Nc3ccc(C4CCN(C)CC4)cc3)nc2c(C)n1 | 
85 nM | 495 nM | Cc1cn2cc(NC(=O)c3cc(F)c(N4CCNC(C)C4)cc3F)ncc2n1 (stereo not given) | 
 | 1520 nM | Cc1cn2cc(NC(=O)c3ccc(N4CCN(C)CC4)cn3)nc2c(C)n1 | 
 |  | CCN1CCN(c2ccc3cc(-c4cn5cc(C)nc(C)c5n4)c(=O)oc3c2)C[C@@H]1C | Activity [3]: Toxic; Activity [4]: Toxic; Activity [5]: Toxic; Activity [6]: Toxic; Activity [7]: Toxic
58 nM | 206 nM | COc1cc(N2CCNC(C)C2)ccc1C(=O)Nc1cn2cc(C)nc2cn1 (stereo not given) | 
11 nM | 27 nM | Cc1cn2cc(NC(=O)c3ccc(N4CCNCC4)cc3F)cc(F)c2n1 | Activity [3]: Toxic; Activity [4]: Toxic; Activity [5]: Toxic; Activity [6]: Toxic; Activity [7]: Toxic
129 nM | 555 nM | COc1nc(N2CCNCC2)ccc1C(=O)Nc1cn2cc(C)nc2cn1 | 
29 nM | 86 nM | Cc1cn2cc(NC(=O)c3ccc(N4CCC(N5CCCC5)C4)cc3F)nc2c(C)n1 (stereo not given) | 
39 nM | 116 nM | Cc1nc2c(F)cc(NC(=O)c3ccc(N4CCNCC4)cc3F)cc2o1 | Activity [3]: Non-Toxic; Activity [4]: Non-Toxic; Activity [5]: Non-Toxic; Activity [6]: Non-Toxic; Activity [7]: Non-Toxic
4700 nM | inactive | Cc1cn2cc(-c3ccc4c(c3)OC(=O)N(C3CCNCC3)C4)nc2c(C)n1 | 
165 nM | 603 nM | Cc1cn2cc(NC(=O)c3ccc(N4CCNC(C)C4)c(F)c3F)ncc2n1 (stereo not given) | 
inactive | inactive | Cc1cn2cc(-c3ccc(NC(=O)N4CCN(C)CC4)cc3)nc2c(C)n1 | 
12 nM | 246 nM | CC[C@H]1CN(c2ccc(C(=O)Nc3cn4cc(C)nc4cn3)c(F)c2)CCN1 | AUC at 240 h [8]: 27100 ng·h/mL; Activity [9]: 81%; Activity [10]: 260%; AUC at 240 h [11]: 4450 ng·h/mL; Activity [12]: 26%; Activity [13]: 53%; Activity [14]: 100%; Activity [15]: 22%
106 nM | 265 nM | Cc1cn2cc(NC(=O)c3ccc(N4CCNC(C(C)C)C4)cc3F)ncc2n1 (stereo not given) | 

EC1.5 [1] | EC1.5 [2] | Compound | further results
530 nM | inactive | Cc1cn2cc(-c3ccc4c(c3)CCN(C3CCNCC3)C4=O)nc2c(C)n1 | 
inactive | inactive | Cc1cn2cc(C#Cc3ccc(N4CCN(C)CC4)cc3)nc2c(C)n1 | 
31 nM | 504 nM | Cc1cn2cc(NC(=O)c3ccc(N4CCNC(C)(C)C4)cc3F)ncc2n1 | 
inactive | inactive | Cc1cn2cc(-c3ccc(C(=O)NC4CCN(C)CC4)cc3)nc2c(C)n1 | 
91 nM | 176 nM | Cc1cn2cc(NC(=O)c3ccc(C4CCN(C)C4)cc3F)nc2c(C)n1 (stereo not given) | 
25 nM |  | Cc1cn2cc(-c3cc4ccc(N5CCN(C)CC5)cc4c(=O)o3)nc2c(C)n1 | Activity [3]: Toxic; Activity [4]: Toxic; Activity [5]: Toxic; Activity [6]: Toxic; Activity [7]: Toxic
15 nM | 122 nM | Cc1cn2cc(NC(=O)c3ccc(N4CCN[C@H](C)C4)cc3F)ncc2n1 | 
232 nM | 560 nM | Cc1cn2cc(NC(=O)c3ccc(N4CCN(C)CC4)cc3F)nc2c(C)n1 | 
37 nM | 87 nM | Cc1cn2cc(NC(=O)c3ccc(N4CCNCC4)cc3F)ncc2n1 | Activity [3]: Non-Toxic; Activity [4]: Non-Toxic; Activity [5]: Non-Toxic; Activity [6]: Non-Toxic; Activity [7]: Non-Toxic
inactive | inactive | Cc1cn2nc(NC(=O)c3ccc(N4CCNC(C)C4)cc3F)nc2c(C)n1 (stereo not given) | Activity [3]: Non-Toxic; Activity [4]: Non-Toxic; Activity [5]: Non-Toxic; Activity [6]: Non-Toxic; Activity [7]: Non-Toxic
inactive | inactive | Cc1cn2cc(C(=O)Nc3ccc(N4CCN(C)CC4)cc3)nc2c(C)n1 | 
 | 775 nM | Cc1cn2cc(NC(=O)c3ccc(N4CCNCC4)cc3)nc2c(C)n1 | 
1040 nM | 2250 nM | Cc1cn2cc(NC(=O)c3ccc(N4CCNCC4)cc3)ncc2n1 | 
29 nM | 158 nM | CC[C@@H]1CN(c2ccc(C(=O)Nc3cn4cc(C)nc4cn3)c(F)c2)CCN1 | AUC at 240 h [8]: 19000 ng·h/mL; Activity [9]: 45%; Activity [10]: 217%; AUC at 240 h [11]: 3730 ng·h/mL; Activity [12]: 0%; Activity [13]: 66%; Activity [14]: 117%; Activity [15]: 19%
4410 nM | 8420 nM | Cc1cn2cc(/C=C/c3ccc(N4CCNCC4)cc3)nc2c(C)n1 | 
40 nM | 152 nM | Cc1cn2cc(NC(=O)c3ccc(N4CCNC(C)C4)cc3F)c(C)cc2n1 (stereo not given) | Activity [3]: Non-Toxic; Activity [4]: Non-Toxic; Activity [5]: Non-Toxic; Activity [6]: Non-Toxic; Activity [7]: Non-Toxic
inactive | inactive | Cc1cn2cc(-c3ccc(NC(=O)C4CCN(C)CC4)cc3)nc2c(C)n1 | 

Compound | EC1.5 [1] | EC1.5 [2] | further results
Cc1cn2cc(CCc3ccc(N4CCNCC4)cc3)nc2c(C)n1 | inactive | inactive | 
Cc1cn2cc(COc3ccc(N4CCNCC4)cc3)nc2c(C)n1 | inactive | inactive | 

Source: ChEMBL document CHEMBL4049449, “Discovery of a Novel Class of Survival Motor Neuron 2 Splicing Modifiers for the Treatment of Spinal Muscular Atrophy” (J Med Chem, 2017)
